TAAR1 agonist: agonists of human TAAR1 | Q96RJ0 | CHO RD-HGA16 TAAR1, Fluo-8 calcium fluorescence; vehicle wells 0%, saturating PEA agonist 100% | activation, % at 3 µM | 0.99% of 360,000 active | AID 624467;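 active = activation above the mean activation of all test compounds in the run plus 3 SD, cut at about 38% in these data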
Target sequence (Q96RJ0 whole entry, looked up): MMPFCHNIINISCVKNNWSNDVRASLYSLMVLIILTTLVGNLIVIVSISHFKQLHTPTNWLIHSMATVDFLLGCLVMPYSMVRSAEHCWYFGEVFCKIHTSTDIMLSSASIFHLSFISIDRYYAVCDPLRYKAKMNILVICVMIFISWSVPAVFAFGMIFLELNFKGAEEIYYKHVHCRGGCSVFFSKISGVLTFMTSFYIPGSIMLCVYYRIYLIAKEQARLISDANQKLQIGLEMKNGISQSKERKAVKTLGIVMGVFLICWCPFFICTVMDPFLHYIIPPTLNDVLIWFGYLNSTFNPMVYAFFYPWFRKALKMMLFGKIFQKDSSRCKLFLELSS
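Repeats: no replicates (n 1) | Material: CHO-derived RD-HGA16 cells with stable Gα16 and human TAAR1 | Technique: Kinetic Fluo-8 calcium fluorescence | Schedule: 17-24 h seeding, 75 min 37 °C dye, 30 min RT | Evaluation: % activation from peak over basal fluorescence ratio, DMSO-to-PEA scaled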
CHO parental Ca: counter-screen for OX1R antagonists: effect in parental CHO cells; parental CHO-K1, ATP-induced calcium, Fluo-8 fluorescence; inhibition, % at 5.6 µM; 0.63% of 330,000 active; AID 463079;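 active = inhibition above that plate's mean sample inhibition plus 3 SD, cut at about 26% in these data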;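 note: 0% = ATP-challenged DMSO wells and 100% = DMSO wells without ATP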
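material = parental CHO cells | also added = ATP as calcium-mobilizing challenge | dosing = single point at 5.6 µM | detection = intracellular calcium via Fluo-8 no-wash fluorescent dye | read-out = % inhibition | benchmarks = low control ATP plus DMSO, high control DMSO only | repeats = one well per compound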
GPR7 antag: human neuropeptides B/W receptor 1 antagonism; P48145; GPR7-expressing cells, fluorescence antagonist assay; inhibition, % at 4.4 µM; 1.1% of 290,000 active; AID 1861; in the data active = inhibition above about 16%, passing the limit was not always enough;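 note: cells stimulated with the agonist NPW; 0% = agonist with vehicle and 100% = vehicle without agonist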
Target sequence (P48145 whole entry, looked up): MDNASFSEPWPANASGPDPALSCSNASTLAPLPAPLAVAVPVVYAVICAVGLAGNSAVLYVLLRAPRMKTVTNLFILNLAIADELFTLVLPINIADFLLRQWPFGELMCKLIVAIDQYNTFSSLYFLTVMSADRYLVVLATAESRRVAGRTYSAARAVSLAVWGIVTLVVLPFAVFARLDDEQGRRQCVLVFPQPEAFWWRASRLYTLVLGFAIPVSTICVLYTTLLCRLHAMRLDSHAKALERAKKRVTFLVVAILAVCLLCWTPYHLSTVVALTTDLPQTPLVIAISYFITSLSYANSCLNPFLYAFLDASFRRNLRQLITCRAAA
OX1R antag-1: OX1R (human) antagonism; O43613; OX1R-expressing cells, FRET antagonist read-out; inhibition, % at 6.6 µM; 1.8% of 330,000 active; AID 485270; in the data active = inhibition mostly above about 38%, no sharp cut-off; inactive = mostly below about 40%;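 note: 0% = agonist challenge alone and 100% = reference antagonist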
TAAR1 antagonist: antagonists of human TAAR1 | CHO RD-HGA16 TAAR1, Fluo-8 calcium fluorescence, antagonist | Q96RJ0 | inhibition, % at 3 µM | 1.5% of 360,000 active | AID 624466;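 active = inhibition above a per-plate cutoff, the mean inhibition of test compounds on that plate plus 3 SD, cut at about 49% in these data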;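 note: 0% = DMSO plus EC80 beta-PEA response and 100% = DMSO alone without agonist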
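Material: CHO RD-HGA16 cells bearing hTAAR1; compound dosing: one-point dosing, 3 µM nominal final; schedule: dye loading 75 min at 37 °C, then 30 min room temperature; measured by: calcium fluorescence with Fluo-8; control set: vehicle and agonist controls; replication: n of 1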
OX1R antag-2: blocks the human orexin 1 receptor | CHO/OX1R cells, Fluo-8 calcium fluorescence, orexin A | inhibition, % at 5 µM | 0.43% of 330,000 active | O43613;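 active = inhibition above its plate's threshold, mean inhibition of all tested compounds on the plate plus 3 SD, cut at about 37% in these data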;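 note: 0% = orexin A challenge wells and 100% = SB-334867-A antagonist wells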
TAAR1 ag conf: confirmation of human TAAR1 agonists | shares compounds with TAAR1 agonist | CHO RD-HGA16 TAAR1, Fluo-8 calcium fluorescence; scaled: DMSO 0%, maximal phenethylamine 100% | activation, % at 3 µM | 82% of 2,400 active;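 active = activation above a cutoff set at the run's mean compound activation plus 3 SD, cut at about 39% in these data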
Ga16 nonsel ag: nonselective agonist in parental cells, TAAR1 agonist counter-screen; shares compounds with TAAR1 agonist; CHO-Ga16 parental, Fluo-8 calcium fluorescence; normalized to maximal ATP response, DMSO zero; activation, % at 3 µM; 50% of 2,400 active; AID 651787;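 active = activation above the run cutoff, the mean activation over all tested wells plus 3 SD, cut at about 12% in these data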;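 note: 0% = DMSO wells and 100% = maximal ATP response on the peak over basal ratio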
TAAR1 desens: human TAAR1 agonist that also desensitizes the receptor | shares compounds with TAAR1 agonist | CHO RD-HGA16 hTAAR1, Fluo-8 calcium, beta-PEA response inhibition | inhibition, % at 3 µM | 46% of 2,400 active | AID 651951;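 active = inhibition above the run cutoff, the mean inhibition of all test compounds plus 3 SD, cut at about 49% in these data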;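 note: beta-PEA stimulus applied at its EC80; loss of beta-PEA calcium signal after compound pretreatment read as receptor desensitization; 0% = DMSO with beta-PEA at EC80 and 100% = DMSO alone without agonist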
Ga16 antag count: nonselective Ga16 antagonist in TAAR1 agonist counter-screen; shares compounds with TAAR1 agonist; CHO-Ga16 ATP-induced calcium, Fluo-8 fluorescence; inhibition, % at 3 µM; 39% of 2,400 active; AID 651952;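 active = inhibition above the plate's mean compound inhibition plus 3 SD, computed per plate, cut at about 22% in these data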;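 note: 0% = EC80 ATP with DMSO and 100% = DMSO wells without ATP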
The depositor's hits bear a star; . = no result shown. An excerpt weighted towards active compounds, which were near 4.6% of everything screened.

SMILES	TAAR1 agonist	CHO parental Ca	GPR7 antag	OX1R antag-1	TAAR1 antagonist	OX1R antag-2	TAAR1 ag conf	Ga16 nonsel ag	TAAR1 desens	Ga16 antag count
COC(=O)C1=C(C)N(Cc2ccc(C(F)(F)F)cc2)C(=NCc2ccccc2)NC1c1cccc(F)c1 (configuration not stated)	40*	.	.	.	66*	.	30	18*	48	39*
Cc1ccc(NC(=O)c2ccc(Cl)c(NC(=O)c3cccs3)c2)cc1	-1	-12	-2	24	6	-21	.	.	.	.
COc1ccccc1Cc1c(-c2ccc(Cl)cc2)nc2ccc(Br)cn12	6	.	.	.	-7	.	.	.	.	.
O=C(O)c1ccccc1C(=O)N1CCN(c2ncccn2)CC1	10	.	11	.	-4	.	.	.	.	.
CCCc1cnc(Nc2nc(C(N)Cc3ccc(OC)cc3)cs2)nc1 (configuration not stated)	48*	.	.	.	16	.	47*	18*	10	13
COc1ccccc1C(=O)NNC(=S)NC(=O)c1sc2ccccc2c1Cl	145*	-6	2	6	80*	-5	140*	118*	106*	94*
CCCCc1c(-c2ccccc2OC)ncn1CCc1ccccc1Cl	64*	.	.	.	89*	.	74*	11	75*	36*
CCCCCCCCN1C(=O)[C@@H](CC(=O)NCCc2ccccc2OC)C[C@@]2(C(=O)OC)C1=C[C@H](C(C)(C)C)O[C@@H]2C	75*	.	.	.	16	.	85*	0	52*	4
c1ccc(C2CNCCc3ccccc32)cc1 (configuration not stated)	64*	0	-3	0	74*	-16	95*	1	92*	8
COc1ccc(/C=N/NS(=O)(=O)c2ccccc2)cc1OS(=O)(=O)c1ccccc1	10	-6	-2	10	1	2	.	.	.	.
CC(=O)N1N=C(c2ccc(C)c([N+](=O)[O-])c2)OC1(C)C	-1	-2	-2	4	-23	-11	.	.	.	.
Cc1nc(Nc2ccc(C(=O)O)cc2)sc1-c1ccccc1	62*	2	18	-8	31	13	71*	63*	61*	44*
CCCCOc1ccc(N2C(=O)CC(N(CCc3ccccc3)C(=O)/C=C/C(=O)O)C2=O)cc1 (configuration not stated)	67*	-11	-8	8	1	-21	78*	2	31	0
CCN(CC)C(=O)Oc1nnc(SC(C)C)n1-c1ccc(Cl)c(Cl)c1	45*	-21	-13	8	5	-38	21	14*	2	2
COc1ccc(C(=O)NNC(=S)NC(=O)c2ccc(OC)cc2)cc1	110*	12	0	7	81*	23	88*	89*	49*	47*
Oc1ccccc1/C=N/Nc1nn[nH]n1	1	-14	-10	12	-6	-13	.	.	.	.
Cc1cccc(NC(=O)N2CCc3ccccc3C2)c1C	80*	.	-10	.	52*	.	80*	1	29	-4
COc1cccc(OC)c1C(=O)NCCc1ccccc1	81*	1	.	14	8	-3	80*	0	63*	6
Nc1[nH]c(C(=O)c2ccccc2)c(-c2cccc(C(F)(F)F)c2)c1C(=O)c1c[nH]c2ccccc12	3	.	.	.	-1	.	.	.	.	.
O=C1C=C(C#Cc2ccc(Oc3ccccc3)cc2)C[C@@H](c2ccc(F)cc2)C1	0	.	.	.	6	.	.	.	.	.
O=C(NNC(=S)NC(=O)c1ccc(Br)cc1)c1ccc([N+](=O)[O-])cc1	124*	11	-3	21	95*	-3	142*	110*	96*	65*
CC(=O)N1c2ccc(S(=O)(=O)N3CCCC(C(=O)N4CCCCC4)C3)cc2CC1C (configuration not stated)	0	-3	-1	7	-4	-11	.	.	.	.
COc1ccc(C23CC4CC(CC(C4)C2)C3)cc1C(=O)NCCN(C)C	46*	-6	5	4	3	-11	54*	21*	22	13
O=c1cc(CSc2nnnn2-c2ccccc2)nc(Nc2ccc(F)cc2)[nH]1	66*	-6	19	16	32	20	97*	5	67*	26*
COCCN1C(=O)CCC1(C)c1nnnn1-c1ccc2c(c1)OCCO2 (configuration not stated)	5	.	.	.	-14	.	.	.	.	.
SMILES	TAAR1 agonist	CHO parental Ca	GPR7 antag	OX1R antag-1	TAAR1 antagonist	OX1R antag-2	TAAR1 ag conf	Ga16 nonsel ag	TAAR1 desens	Ga16 antag count
CCN(C(=O)c1cc2c(s1)-c1ccccc1S(=O)(=O)C2)c1cc(OC)ccc1OC	1	-6	0	-3	-3	-27	.	.	.	.
CCCCS(=O)(=O)N1CCN(C(=O)C(=O)c2cccc(C(F)(F)F)c2)CC1	1	.	.	.	-27	.	.	.	.	.
OCc1ccccc1-c1cnc2sc(NCc3ccc(F)cc3)nn12	4	.	.	.	-11	.	.	.	.	.
Cc1ccc(C(=O)NC(=S)NNC(=O)c2ccccc2)cc1	153*	15	-5	7	102*	11	123*	98*	97*	69*
Cn1c(=O)c(C(=O)NNC(=O)c2ccccc2F)c(O)c2ccccc21	48*	2	-1	6	6	-10	60*	43*	12	22*
Cc1ccc(F)cc1C(=O)N1CCCC(c2cc(C(=O)NCc3ccccc3)no2)C1 (configuration not stated)	0	.	.	.	-21	.	.	.	.	.
CN1CCN(C(c2ccc(C(F)(F)F)cc2)c2ccc3cccnc3c2O)CC1 (configuration not stated)	102*	-1	-11	11	10	-7	129*	94*	63*	19
OC(c1ccccc1)(c1ccccc1)C1CCN(CCCOc2cccnc2)CC1	0	.	.	.	-8	.	.	.	.	.
CC1CCCC/C1=N\NC(=S)NCCc1ccccc1 (configuration not stated)	57*	-4	3	0	-17	-38	45*	0	4	1
O=C(NC1CCCCC1)c1ccc2c(c1)OCO2	1	-10	-11	29	-3	0	.	.	.	.
c1ccc2c(-c3ccc(OCCN4CCCCC4)cc3)c(-c3ccsc3)sc2c1	47*	-3	.	2	44	10	49*	25*	51*	43*
C[C@@H]1ON(C)[C@H]2C[C@H]3c4cc(Nc5ccccc5)ccc4CCN3C[C@@H]12	0	.	.	.	-29	.	.	.	.	.

Screening data: PubChem, The Scripps Research Institute Molecular Screening Center
